Measured values from ChEMBL document CHEMBL4373712, “Bioactivatable Pseudotripeptidization of Cyclic Dipeptides To Increase the Affinity toward Oligopeptide Transporter 1 for Enhanced Oral Absorption: An Application to Cyclo(l-Hyp-l-Ser) (JBP485)” (J Med Chem, 2019).
Calls of active or inactive are those of the source. The calls are words filed in the database; no cut-off is given here.

Assays:
[1] = Tmax in Beagle dog at 12 mg/kg, po by UPLC-MS/MS analysis; assay type: ADME, organism-based, Canis lupus familiaris; conditions: in vivo
Summary of the method: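 Male beagle dogs, 2 years old, 8–10 kg, dosed orally at 12 mg/kg (prodrug calculated as JBP485) in aqueous solution. Jugular blood taken 0.167–8 h into heparin, centrifuged, plasma JBP485 by UPLC-MS/MS; n=6.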

[2] = biological target: T1, Solute carrier family 15 member 1 (Homo sapiens, UniProt P46059); assay: Substrate activity at PEPT1 in human Caco2 cells assessed as inhibition of Gly-Sar uptake by LC-MS/MS analysis; assay type: cell-based
T1 sequence (P46059 whole entry): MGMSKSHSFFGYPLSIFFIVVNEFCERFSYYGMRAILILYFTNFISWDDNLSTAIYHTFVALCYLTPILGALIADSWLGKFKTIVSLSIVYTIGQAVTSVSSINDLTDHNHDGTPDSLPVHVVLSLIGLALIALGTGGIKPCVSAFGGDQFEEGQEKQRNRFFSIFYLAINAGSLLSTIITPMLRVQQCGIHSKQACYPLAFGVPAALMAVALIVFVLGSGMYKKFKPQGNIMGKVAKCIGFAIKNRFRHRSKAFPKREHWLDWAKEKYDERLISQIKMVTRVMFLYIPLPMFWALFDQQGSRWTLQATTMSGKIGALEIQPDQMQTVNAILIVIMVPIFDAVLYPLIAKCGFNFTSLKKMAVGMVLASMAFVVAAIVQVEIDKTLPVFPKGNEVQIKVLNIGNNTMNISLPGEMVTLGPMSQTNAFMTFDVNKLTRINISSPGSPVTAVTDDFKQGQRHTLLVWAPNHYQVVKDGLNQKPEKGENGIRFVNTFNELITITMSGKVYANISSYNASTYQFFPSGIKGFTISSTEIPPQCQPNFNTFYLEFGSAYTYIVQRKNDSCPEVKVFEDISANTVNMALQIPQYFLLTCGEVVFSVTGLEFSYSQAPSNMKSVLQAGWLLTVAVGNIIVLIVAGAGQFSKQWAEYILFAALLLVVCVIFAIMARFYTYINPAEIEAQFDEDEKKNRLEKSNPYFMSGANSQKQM
Summary of the method: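 Caco-2 cells with 0.5 mM Gly-Sar probe substrate and competitor at 0.5–50 mM. IC50 by nonlinear fitting; n=3.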

Rattus norvegicus [3] = assay: Anti-hepatitis activity in ANIT-induced Sprague-Dawley rat model of liver injury assessed as reduction in hepatocellular edema at 6.25 to 25 mg/kg, po administered 30 mins prior to ANIT challenge and subsequent dosing at 8, 22, 32, and 46 hrs post ANIT challenge and measured 48 hrs post ANIT challenge by H and E staining-based assay; assay type: functional, organism-based
Summary of the method: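 ANIT 50 mg/kg ip liver-injury model in male SD rats, 6 per group. Oral or ip treatment at 30 min before and 8, 22, 32 and 46 h after ANIT. Liver excised at 48 h, fixed in 4% formalin, stained with H&E, and examined microscopically for hepatocellular edema and necrosis.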

[4] = AUC (0 to t) in Sprague-Dawley rat at 12 mg/kg, po by UPLC-MS/MS analysis; assay type: ADME, organism-based; conditions: in vivo
Summary of the method: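 Male SD rats, 200-250 g, fasted 12 h with water, n=6. Oral dose of 12 mg/kg as JBP485 equivalent; dose-effect arms at 12 and 100 mg/kg. JBP485 given iv at 6 mg/kg as the reference. Jugular blood taken at 0.083-10 h. Plasma JBP485 by UPLC-MS/MS. Absolute F = (AUCpo×Div)/(AUCiv×Dpo)×100%, using AUC0-t.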

[5] = Terminal half life in Sprague-Dawley rat assessed as JBP485 level at 12 mg/kg, po by LC-MS/MS analysis; assay type: ADME, organism-based; conditions: in vivo
Summary of the method: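 Male SD rats (200–250 g) fasted 12 h, given JBP485 or prodrug (calculated as JBP485) orally at 12 or 100 mg/kg. Jugular blood sampled 0.083–10 h, plasma JBP485 by UPLC-MS/MS; n=6.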

Rattus norvegicus [6] = assay: (§1) Anti-hepatitis activity in ANIT-induced Sprague-Dawley rat model of liver injury assessed as reduction in serum alanine aminotransferase level at 6.25 to 12.5 mg/kg, ip administered 30 mins prior to ANIT challenge and subsequent dosing at 8, 22, 32, and 46 hrs post ANIT challenge and measured 48 hrs post ANIT challenge; assay type: functional, organism-based
Summary of the method: (§2)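 ANIT (50 mg/kg ip, olive oil) cholestatic liver injury in male SD rats, 6 per group. Oral or ip dosing (UDCA 100 mg/kg po in CMC-Na) at 30 min before and 8, 22, 32 and 46 h after ANIT. Serum collected at 48 h from the abdominal aorta; ALT and AST activities measured with kits.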

[7] = biological target: T2, Solute carrier family 15 member 1 (Rattus norvegicus, UniProt P51574); assay: Ratio of test compound effect to JBP485 effect for substrate activity at PEPT1 in Sprague-Dawley rat jejunum assessed as effective permeability; assay type: ADME, tissue-based
T2 sequence (P51574 whole entry): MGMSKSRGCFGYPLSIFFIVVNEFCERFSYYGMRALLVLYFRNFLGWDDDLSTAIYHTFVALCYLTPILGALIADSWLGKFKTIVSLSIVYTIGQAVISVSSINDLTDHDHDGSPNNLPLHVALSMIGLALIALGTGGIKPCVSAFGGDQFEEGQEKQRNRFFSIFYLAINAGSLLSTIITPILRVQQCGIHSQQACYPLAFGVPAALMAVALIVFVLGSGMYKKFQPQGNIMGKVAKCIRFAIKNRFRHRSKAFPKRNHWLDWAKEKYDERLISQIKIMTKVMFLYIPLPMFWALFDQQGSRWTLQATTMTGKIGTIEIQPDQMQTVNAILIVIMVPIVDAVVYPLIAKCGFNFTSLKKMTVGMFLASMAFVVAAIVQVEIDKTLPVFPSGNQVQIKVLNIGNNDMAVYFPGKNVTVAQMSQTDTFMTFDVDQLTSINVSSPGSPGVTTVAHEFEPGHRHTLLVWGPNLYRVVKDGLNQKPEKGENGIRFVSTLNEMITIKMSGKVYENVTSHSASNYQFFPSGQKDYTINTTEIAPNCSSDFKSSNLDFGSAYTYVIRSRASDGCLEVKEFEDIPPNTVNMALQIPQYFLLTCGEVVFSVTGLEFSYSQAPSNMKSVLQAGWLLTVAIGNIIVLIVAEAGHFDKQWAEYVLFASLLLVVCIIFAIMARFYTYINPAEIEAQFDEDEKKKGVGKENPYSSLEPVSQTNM
Summary of the method: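 In situ single-pass jejunal perfusion in fasted (12 h) male SD rats anaesthetised with urethane 1.5 g/kg i.p. About 10 cm of jejunum was perfused at 0.2 mL/min with pH 6.0 HEPES buffer containing 5 mM compound. Outflow was collected 15–120 min after steady state and assayed by HPLC. Peff was calculated from outlet/inlet concentration and volume ratios and segment radius and length.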

Rattus norvegicus [8] = assay: as §1, with “aspartate” for “alanine”, “3.125” for “6.25”, “25” for “12.5”, “po” for “ip”; assay type: functional, organism-based; summary of the method: as §2
[9] = Terminal half-life in Sprague-Dawley rat assessed as JBP485 level at 12 mg/kg equiv of JBP485 administered orally by UPLC-MS/MS analysis; assay type: ADME, organism-based; conditions: in vivo, po
Summary of the method: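 Fasted male SD rats (200–250 g), oral 12 mg/kg (prodrugs calculated as JBP485). Jugular blood 0.083–10 h, centrifuged, plasma JBP485 by UPLC-MS/MS; n=6.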

Row | Tmax [1] [h] | Ki [2] [mM] | AUCt [4] [nM/ml.hr] | beta t1/2 [5] [h] | Ratio [7] | beta t1/2 [9] [h] | SMILES | Activity (Rattus norvegicus [3]) | Activity (Rattus norvegicus [6]) | Activity (Rattus norvegicus [8])
1 | 1.5 | 36 | 81.4 | 2.12 |  |  | O=C1N[C@@H](CO)C(=O)N2C[C@H](O)C[C@@H]12 | Active | Active | 
2 |  |  |  |  | 6.03 | 2.11 | CC(C)[C@H](N)C(=O)OC[C@@H]1NC(=O)[C@@H]2C[C@@H](O)CN2C1=O |  |  | Active
